Assay outcomes (PubChem)
In the library only some 1.4% were active in any assay of this set; here they are far more common.
Rin1 Abl inh: blocks binding of human Rin1 to Abl; P00519+Q13671; TR-FRET Rin1/Abl binding, biochemical; inhibition, % at 7.35 µM; 360,000 compounds, 0.4% hits; in the data active means inhibition above about 5%, passing the limit was not always enough
TbMetRS inhib: Trypanosoma brucei MetRS inhibition | purified T. brucei MetRS, ATP depletion, Kinase-Glo luminescence | inhibition, % at 11.9 µM | 360,000 compounds, 0.4% hits | AID 624268;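 active means inhibition above a per-plate cutoff of the control wells' mean inhibition plus 3 SD, cut at about 5.5% in these data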;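 further: 0% = DMSO wells median and 100% = median of wells with control inhibitor compound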
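assay system = parasite MetRS enzyme | timing = 15 min preincubation, 2 h reaction, all 25 °C | evaluation = percent inhibition relative to median high and low control wells | medium = HEPES buffer containing pyrophosphatase, BSA, spermine, DTT | compound = single dose, 11.9 µM final nominal, 0.9% final DMSO | detection = Kinase-Glo luminescence, ATP depletion format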
UCH37 DUB inh: blocks the human deubiquitinase UCH37. inhibition, % (test concentration not listed). 330,000 compounds, 0.33% hits. Q9Y5K5. purified proteasome/UCH37, Ub-AMC cleavage fluorescence;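 active means mean inhibition over replicate wells above about 20%, limit read from the data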;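 further: 0% = compound-free wells with enzyme and 100% = wells lacking proteasome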
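assay system = human UCH37 enzyme supplied as purified proteasome complex | amount = proteasome at 0.15 nM in the dispensed enzyme solution | schedule = 30 min compound-proteasome preincubation then 25 min substrate reaction, room temperature | measured by = fluorescence, ex 355 nm, em 460 nm | benchmarks = no-proteasome wells (full inhibition) and compound-free wells (no inhibition)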
ATG4B inh: inhibitors of human ATG4B cysteine protease; 340,000 compounds, 0.51% hits; ATG4B cleavage of LC3-PLA2, NBD-HPC fluorescence, 1 h; AID 504462; inhibition, % at 8.33 µM; in the data active means inhibition above about 40%
TbMetRS confirm: Trypanosoma brucei MetRS inhibition confirmed; shares compounds with TbMetRS inhib; T. brucei MetRS enzyme, luminescence (ATP depletion); inhibition, % at 11.9 µM; 1,400 compounds, 93% hits; in the data active means inhibition above about 7%
Jurkat cytotox: kills Jurkat cells in T. brucei MetRS counterscreen | shares compounds with TbMetRS inhib | Jurkat cells viability, ATP luminescence | inhibition, % at 8.3 µM | 1,400 compounds, 12% hits; in the data active means inhibition above about 15%;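 further: 0% = vehicle and 100% = reference inhibitor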
Tb MetRS inh FP: T. brucei MetRS inhibition, orthogonal assay. shares compounds with TbMetRS inhib. purified T. brucei MetRS, fluorescence polarization. inhibition, % at 11.9 µM. 1,400 compounds, 44% hits; in the data active means inhibition above about 17%;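 further: 0% = vehicle wells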
* hit, by the source's call; i = inactive; / = no result shown; ! = a repeat was not active.

SMILES | Rin1 Abl inh | TbMetRS inhib | UCH37 DUB inh | ATG4B inh | TbMetRS confirm | Jurkat cytotox | Tb MetRS inh FP
COc1ccc(-c2nc(=S)c3c([nH]2)Oc2ccc(C)cc2C3)cc1O | 2.3 | -1.3 | 2.7 | 0.5 | / | / | /
CCCCCc1nc2c(c(=O)c3ccccc3n2C)c(=O)n1Cc1ccc(OC)cc1 | 0.2 | -0.8 | 3.8 | -3.9 | / | / | /
COc1cc(C2C(C#N)=C(N)Oc3cc(N(C)C)ccc32)cc2c1OCO2 (stereo not given) | -0.2 | 18.8* | 0.0 | -1.1 | 2.0 | 81.9* | 7.5
O=C(NCCSCc1ccco1)Nc1ccc(Cl)cc1 | 0.4 | 6.4* | 2.0 | 33.1 | 15.9* | 4.3 | 7.7
Cc1ccc2nc(C3CCCN(C(=O)NCc4ccccc4)C3)[nH]c2c1 (stereo not given) | -4.7 | 14.7* | 4.1 | -7.0 | 22.9* | -2.6 | 8.5
COc1cc(/C=C/C(=O)NC(=O)c2ccccc2O)ccc1O | -2.4 | 1.5 | 11.5 | -8.6 | / | / | /
CN(C)/C=C(\C=N\OCc1ccc(Cl)cc1Cl)C(=O)Nc1ccc(Cl)c(Cl)c1 | -2.0 | 65.9* | / | / | 9.2* | -3.7 | 3.3
O=C(NNC(=O)c1ccccc1Cl)c1ccc(-n2cncn2)c([N+](=O)[O-])c1 | -1.7 | 7.8* | 4.0 | -38.4 | 33.0* | 5.5 | 11.6
COc1ccc(C=NNC(=O)c2ccc(CSc3nc(C)cc(C)n3)cc2)cc1O | / | / | 2.1 | / | / | / | /
CCN1CCCC1Cn1cnc2c([nH]c3ccc(Cl)cc32)c1=O (stereo not given) | -7.0 | 10.1* | -2.8 | -7.6 | 14.4* | 0.4 | 14.4
COCCNc1nc2cc(-c3cccc(C(F)(F)F)c3)sc2c(=O)n1C | 0.3 | 0.1 | / | / | / | / | /
COc1ccccc1NS(=O)(=O)c1cc(NC(=O)Nc2ccccc2)ccc1N1CCCCC1 | -4.9 | 6.2* | 4.0 | 2.0 | 10.8* | -0.6 | 17.1*
O=C(Nn1c(O)c(C=C2N=c3ccccc3=N2)sc1=S)c1ccccc1Cl | -1.1 | -11.0 | 1.6 | -3.4 | / | / | /
COc1ccccc1-c1cnc(C(O)c2cc(Cl)cc(Cl)c2)[nH]1 (stereo not given) | 2.3 | 66.6* | / | / | 87.7* | 2.8 | 69.4*
O=C(NCCCCc1ccccc1)Nc1cccc(F)c1 | -0.5 | 10.7* | 3.4 | 16.3 | 44.2* | -1.8 | 34.9*
O=C(O)[C@H]1CCCN1C(=O)c1ccccc1N1C(=O)[C@@H]2Cc3c([nH]c4ccccc34)C(c3cccc(Cl)c3)N2C1=O (stereo not given in full) | -0.6 | 8.3* | 3.0 | -7.3 | 18.3* | 4.2 | 8.0
OC(c1cc(Cl)cc(Cl)c1)c1ncc(-c2ccccc2F)[nH]1 (stereo not given) | -5.4 | 29.5* | / | / | 67.4* | 4.8 | 43.4*
Cc1ccc(-c2nc3ccccn3c2Nc2ccccc2)o1 | 0.8 | -0.3 | -337.2 | 10.2 | / | / | /
O=C(Nc1cc(Cl)ccc1-n1cncn1)c1cc(F)cc(F)c1 | 0.3 | -0.5 | 3.1 | -3.4 | / | / | /
O=C(NCc1nc2ccccc2[nH]1)C1=C[C@H](c2csc3ccccc23)C[C@H](OCc2ccc(CO)cc2)O1 | 1.4 | 58.4* | 5.1 | -16.3 | 93.1* | 3.5 | 62.0*
O=C(Nc1ccc2nc3n(c(=O)c2c1)CCCC3)c1cc([N+](=O)[O-])ccc1F | -4.5 | 0.0 | 8.1 | -8.3 | / | / | /
Clc1ccc(C2=C3CCCCn4c(-c5ccccc5)c[n+](c43)C2)cc1 | 0.2 | -0.7 | i | 3.1 | / | / | /
CC(=O)C1=C(O)CC(C)(C)CC1=NCc1nc2ccccc2[nH]1 | 4.1 | 3.0 | -0.4 | -13.4 | / | / | /
CCc1ccc(CNC(=O)C2CCCN(c3nnc(C)c4c(C)n(-c5ccccc5)nc34)C2)cc1 (stereo not given) | -0.3 | -0.5 | -85.2 | -4.1 | / | / | /
CN(C)CCNC(=O)CN1C(=O)CSc2ccc(S(=O)(=O)N3CCCCC3)cc21 | 2.5 | -0.2 | 1.8 | 1.5 | / | / | /
CC(=O)C1=C(O)CCCC1=NCc1nc2ccccc2[nH]1 | -0.9 | 6.2* | -0.7 | 6.8 | 12.1* | -5.6 | 9.4
O=C(NCCc1nc2ccccc2[nH]1)/C(=C/c1ccc2c(c1)OCO2)NC(=O)c1ccc(Cl)cc1Cl | -3.1 | 8.0* | -2.9 | -20.8 | 11.5* | -0.4 | 5.2
O=C(COc1ccc(Cl)cc1Cl)NCCCCc1ccccc1 | -2.0 | -0.4 | 3.8 | -4.1 | / | / | /
